Here are results for 5 compounds from ChEMBL document CHEMBL1145780, “Evaluation of the first cytostatically active 1-aza-9-oxafluorenes as novel selective CDK1 inhibitors with P-glycoprotein modulating properties” (J Med Chem, 2003).

Data set [1] deals with Cyclin-dependent kinase 1/cyclin B (Homo sapiens, UniProt P06493+P14635+Q8WWL7+O95067). The data set is described as follows: Inhibition of Cyclin-dependent kinase 1-cyclin B from M phase starfish (Marthasterias glacialis) oocytes (inactive). Format: cell-based, Asteroidea. Particulars: oocyte; call rule not given here.
Data set [2] addresses Cyclin-dependent kinase 5/CDK5 activator 1 (Homo sapiens) (UniProt Q00535+Q15078). Kind of data set: Inhibition of Cyclin-dependent kinase 5 (CDK5) at 10 uM. Format: protein-complex assay. A digest of the protocol:
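Recombinant GST-tagged mammalian CDK5 and p25 mixed in equal amounts and purified. Assayed in the same homogenization buffer as CDK1/cyclin B (Mops pH 7.2, Mg2+, EGTA, DTT, phosphatase inhibitors) at 30 °C with 15 μM final ATP for 10 min. Phosphate incorporation measured with blanks subtracted. Percent inhibition at 10 μM test concentration, mean of two determinations.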

Another data set deals with IGROV-1. Kind of data set: Inhibition of ovarian cancer IGROVI cell proliferation. Type of data set: functional. The note with it: Homo sapiens. An outline of the steps:
(§1)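 NCI in vitro antitumour screen across 60 human tumour cell lines, run as a sulforhodamine B protein cytotoxicity assay. Values are log GI50, mean of two determinations. The panel mean-graph midpoint (MG_MID) summarises all 60 lines, and the ovarian IGROV1 line is reported individually.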

The test system of a further data set is Tumor Cell line. The data set is described as follows: Cytostatic activity in performed screen of NCI 60 cell lines, mean graph midpoint. The note with it: Homo sapiens. Format: functional. An outline of the steps:
as §1

Data set [3] addresses T1, ATP-dependent translocase ABCB1 (Homo sapiens, UniProt P08183). The data set is described as follows: Inhibition of membrane efflux pump P-glycoprotein at 7 uM. Type of data set: functional. A digest of the protocol: (§2)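 Rhodamine 123 uptake in L5178Y mouse T-cell lymphoma parental cells and the L5178YvMDR subline transfected with human MDR-1, at 2 × 10⁶ cells/mL in serum-free McCoy's 5A. Cells were preincubated with compound at room temperature, then given 5.2 μM rhodamine 123 (final) for 20 min at 37 °C and washed twice in PBS. Fluorescence of 1 × 10⁴ cells was read by flow cytometry. R = (MDR treated/untreated)/(parental treated/untreated), mean of two determinations.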

In data set [4] the target is T1, ATP-dependent translocase ABCB1. The data set is described as follows: Inhibition of P-glycoprotein, MDR-1, expressed in mouse T-cell lymphoma cell line at 70 uM. Format: functional, cell-based. A digest of the protocol: as §2
The target of data set [5] is Cyclin-dependent kinase 1/cyclin B (Homo sapiens, UniProt O95067+P06493+P14635+Q8WWL7). Kind of data set: Inhibition of Cyclin-dependent kinase 1-cyclin B from M phase starfish (Marthasterias glacialis) oocytes. Type of data set: cell-based, Asteroidea, Oocyte.
Cyclin-dependent kinase 1/cyclin B (Homo sapiens, UniProt O95067+P06493+P14635+Q8WWL7), sequence (P06493 whole entry): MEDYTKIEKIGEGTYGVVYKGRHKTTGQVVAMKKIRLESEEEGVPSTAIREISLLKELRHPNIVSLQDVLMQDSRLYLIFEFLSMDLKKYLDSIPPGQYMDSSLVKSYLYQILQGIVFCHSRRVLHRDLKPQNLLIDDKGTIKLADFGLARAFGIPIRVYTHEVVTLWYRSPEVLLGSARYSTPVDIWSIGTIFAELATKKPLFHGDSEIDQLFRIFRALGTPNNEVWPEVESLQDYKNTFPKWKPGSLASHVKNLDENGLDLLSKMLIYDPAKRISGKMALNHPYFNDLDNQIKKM
Cyclin-dependent kinase 1/cyclin B (Homo sapiens, UniProt O95067+P06493+P14635+Q8WWL7), sequence (P14635 whole entry): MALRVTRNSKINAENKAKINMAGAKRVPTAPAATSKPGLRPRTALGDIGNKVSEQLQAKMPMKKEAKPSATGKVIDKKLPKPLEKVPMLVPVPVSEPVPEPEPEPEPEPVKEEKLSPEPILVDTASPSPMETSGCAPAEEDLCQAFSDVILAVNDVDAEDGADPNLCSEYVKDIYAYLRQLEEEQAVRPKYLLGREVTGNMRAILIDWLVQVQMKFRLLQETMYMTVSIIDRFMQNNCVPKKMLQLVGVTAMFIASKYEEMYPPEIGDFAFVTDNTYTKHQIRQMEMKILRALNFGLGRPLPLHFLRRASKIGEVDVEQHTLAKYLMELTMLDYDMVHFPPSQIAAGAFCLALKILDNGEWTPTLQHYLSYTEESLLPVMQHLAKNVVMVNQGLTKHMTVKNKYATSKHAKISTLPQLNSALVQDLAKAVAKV
Cyclin-dependent kinase 1/cyclin B (Homo sapiens, UniProt O95067+P06493+P14635+Q8WWL7), sequence (Q8WWL7 whole entry): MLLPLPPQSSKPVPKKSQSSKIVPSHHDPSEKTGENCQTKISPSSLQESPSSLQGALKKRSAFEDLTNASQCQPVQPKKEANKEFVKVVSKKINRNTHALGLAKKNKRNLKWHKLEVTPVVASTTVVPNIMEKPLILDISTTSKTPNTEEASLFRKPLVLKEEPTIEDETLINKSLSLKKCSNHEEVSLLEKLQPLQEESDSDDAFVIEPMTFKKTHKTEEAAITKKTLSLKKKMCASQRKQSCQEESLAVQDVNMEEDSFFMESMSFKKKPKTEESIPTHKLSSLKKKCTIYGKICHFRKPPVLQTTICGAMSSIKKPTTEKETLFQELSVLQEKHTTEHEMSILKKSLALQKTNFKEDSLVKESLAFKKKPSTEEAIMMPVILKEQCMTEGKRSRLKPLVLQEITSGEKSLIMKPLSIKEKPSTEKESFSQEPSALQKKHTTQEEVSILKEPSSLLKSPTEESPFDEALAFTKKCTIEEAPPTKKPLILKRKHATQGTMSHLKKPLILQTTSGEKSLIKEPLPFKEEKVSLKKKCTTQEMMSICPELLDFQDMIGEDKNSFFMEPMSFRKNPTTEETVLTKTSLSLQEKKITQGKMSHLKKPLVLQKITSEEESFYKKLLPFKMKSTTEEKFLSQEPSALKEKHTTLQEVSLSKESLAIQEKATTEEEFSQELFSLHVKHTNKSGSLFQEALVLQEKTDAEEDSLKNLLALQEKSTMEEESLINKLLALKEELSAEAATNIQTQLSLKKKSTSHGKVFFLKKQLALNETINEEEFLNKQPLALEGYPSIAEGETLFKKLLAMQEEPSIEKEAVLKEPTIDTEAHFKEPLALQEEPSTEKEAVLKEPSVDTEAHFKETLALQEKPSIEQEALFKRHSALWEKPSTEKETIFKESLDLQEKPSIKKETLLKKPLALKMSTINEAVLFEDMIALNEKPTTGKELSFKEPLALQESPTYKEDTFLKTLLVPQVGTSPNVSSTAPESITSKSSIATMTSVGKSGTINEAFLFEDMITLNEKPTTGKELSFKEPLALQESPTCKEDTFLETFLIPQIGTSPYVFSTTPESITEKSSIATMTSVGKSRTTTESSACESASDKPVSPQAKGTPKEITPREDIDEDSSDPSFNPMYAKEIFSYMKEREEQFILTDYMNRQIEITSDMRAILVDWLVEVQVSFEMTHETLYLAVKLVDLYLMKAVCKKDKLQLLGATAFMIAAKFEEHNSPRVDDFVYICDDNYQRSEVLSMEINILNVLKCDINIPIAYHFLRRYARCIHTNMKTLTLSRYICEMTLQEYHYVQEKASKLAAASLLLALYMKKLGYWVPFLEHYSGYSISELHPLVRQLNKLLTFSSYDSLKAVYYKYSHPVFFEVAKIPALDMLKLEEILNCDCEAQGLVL
Cyclin-dependent kinase 1/cyclin B (Homo sapiens, UniProt O95067+P06493+P14635+Q8WWL7), sequence (O95067 whole entry): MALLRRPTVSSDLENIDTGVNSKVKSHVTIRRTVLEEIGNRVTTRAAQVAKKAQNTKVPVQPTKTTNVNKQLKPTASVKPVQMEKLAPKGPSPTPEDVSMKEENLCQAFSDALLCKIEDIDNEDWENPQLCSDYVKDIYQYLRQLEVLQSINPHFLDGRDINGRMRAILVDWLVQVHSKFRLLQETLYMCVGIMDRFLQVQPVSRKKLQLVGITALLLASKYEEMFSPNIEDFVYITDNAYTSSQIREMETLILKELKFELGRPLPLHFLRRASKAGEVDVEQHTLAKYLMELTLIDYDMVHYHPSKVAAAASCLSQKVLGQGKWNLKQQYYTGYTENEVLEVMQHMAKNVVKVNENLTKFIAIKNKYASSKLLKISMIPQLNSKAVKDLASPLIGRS

T1 sequence (P08183 whole entry): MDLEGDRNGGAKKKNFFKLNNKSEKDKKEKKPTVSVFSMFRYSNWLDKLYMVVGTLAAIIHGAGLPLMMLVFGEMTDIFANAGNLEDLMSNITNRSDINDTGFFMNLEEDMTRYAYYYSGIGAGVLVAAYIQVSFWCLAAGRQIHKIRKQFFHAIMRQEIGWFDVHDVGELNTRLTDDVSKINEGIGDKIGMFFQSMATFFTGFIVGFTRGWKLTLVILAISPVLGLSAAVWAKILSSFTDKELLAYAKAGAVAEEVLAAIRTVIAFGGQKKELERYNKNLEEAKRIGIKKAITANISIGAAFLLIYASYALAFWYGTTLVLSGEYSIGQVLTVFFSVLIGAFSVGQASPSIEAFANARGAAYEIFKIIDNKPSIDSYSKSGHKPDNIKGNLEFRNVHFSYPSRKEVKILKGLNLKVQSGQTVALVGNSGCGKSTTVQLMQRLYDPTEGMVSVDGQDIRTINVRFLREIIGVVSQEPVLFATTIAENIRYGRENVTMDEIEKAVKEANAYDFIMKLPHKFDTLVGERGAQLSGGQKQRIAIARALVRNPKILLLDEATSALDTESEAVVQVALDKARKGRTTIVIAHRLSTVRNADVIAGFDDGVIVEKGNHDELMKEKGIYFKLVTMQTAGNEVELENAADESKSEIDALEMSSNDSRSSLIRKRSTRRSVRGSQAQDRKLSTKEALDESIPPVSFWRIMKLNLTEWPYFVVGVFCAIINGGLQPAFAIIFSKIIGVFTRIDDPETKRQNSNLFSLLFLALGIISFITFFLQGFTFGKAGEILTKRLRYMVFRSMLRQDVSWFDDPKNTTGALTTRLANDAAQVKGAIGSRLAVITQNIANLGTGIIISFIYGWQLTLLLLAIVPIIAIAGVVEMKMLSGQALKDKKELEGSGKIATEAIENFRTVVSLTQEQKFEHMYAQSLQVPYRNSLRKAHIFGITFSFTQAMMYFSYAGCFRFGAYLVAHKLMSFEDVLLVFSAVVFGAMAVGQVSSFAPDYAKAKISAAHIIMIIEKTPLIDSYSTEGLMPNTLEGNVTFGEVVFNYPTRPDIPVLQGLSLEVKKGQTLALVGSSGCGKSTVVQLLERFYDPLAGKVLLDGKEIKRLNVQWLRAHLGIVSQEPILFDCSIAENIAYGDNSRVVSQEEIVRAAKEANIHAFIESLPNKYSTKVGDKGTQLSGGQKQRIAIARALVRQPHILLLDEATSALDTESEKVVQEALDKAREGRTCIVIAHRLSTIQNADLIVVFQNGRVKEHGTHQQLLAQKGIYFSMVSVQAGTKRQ
Cyclin-dependent kinase 5/CDK5 activator 1 (Homo sapiens), sequence (Q00535 whole entry): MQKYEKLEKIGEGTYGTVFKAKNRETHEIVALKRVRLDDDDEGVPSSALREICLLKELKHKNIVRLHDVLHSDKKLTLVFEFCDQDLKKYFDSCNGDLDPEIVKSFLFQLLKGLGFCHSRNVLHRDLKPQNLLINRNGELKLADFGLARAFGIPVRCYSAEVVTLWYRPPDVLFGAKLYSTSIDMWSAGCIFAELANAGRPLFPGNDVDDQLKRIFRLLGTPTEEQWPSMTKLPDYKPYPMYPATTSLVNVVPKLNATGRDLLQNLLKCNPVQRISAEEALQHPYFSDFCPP
Cyclin-dependent kinase 5/CDK5 activator 1 (Homo sapiens), sequence (Q15078 99-307 partner limits assumed): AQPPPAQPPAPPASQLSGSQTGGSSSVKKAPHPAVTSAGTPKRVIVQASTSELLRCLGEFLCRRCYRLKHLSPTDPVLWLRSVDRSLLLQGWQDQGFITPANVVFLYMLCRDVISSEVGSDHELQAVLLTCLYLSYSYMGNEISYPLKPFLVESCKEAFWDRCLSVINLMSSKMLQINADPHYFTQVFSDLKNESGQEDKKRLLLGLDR
Cyclin-dependent kinase 1/cyclin B (Homo sapiens, UniProt P06493+P14635+Q8WWL7+O95067), sequence (P06493 whole entry): as the sequence (P06493 whole entry) above
Cyclin-dependent kinase 1/cyclin B (Homo sapiens, UniProt P06493+P14635+Q8WWL7+O95067), sequence (P14635 whole entry): as the sequence (P14635 whole entry) above
Cyclin-dependent kinase 1/cyclin B (Homo sapiens, UniProt P06493+P14635+Q8WWL7+O95067), sequence (Q8WWL7 whole entry): as the sequence (Q8WWL7 whole entry) above
Cyclin-dependent kinase 1/cyclin B (Homo sapiens, UniProt P06493+P14635+Q8WWL7+O95067), sequence (O95067 whole entry): as the sequence (O95067 whole entry) above

In the case of `CC(=O)c1cnc2oc3ccc(O)cc3c2c1C`, in data set [1], the IC50 result is recorded as “Not Active”. This compound also gave an inhibition in data set [2] of 10%. Moreover, the GI50 in the data set with IGROV-1 and in the data set with Tumor Cell line was > 100 µM each time.
With `CCOC(=O)c1cnc2oc3ccc(O)cc3c2c1C`, the IC50 entry in data set [1] was “Not Active”. This compound also displayed an inhibition in data set [2] of 3%. Besides, the GI50 in the data set with IGROV-1 and in the data set with Tumor Cell line was 79.4 µM throughout. Moreover, the Inhibitory activity ratio in data set [3] is recorded as 1.18; in data set [4], 4.77.
Take `CC(=O)c1cnc2oc3ccc(O)cc3c2c1-c1ccccc1`: the 50% inhibitory concentration (IC50) in data set [5] was 4.2 µM. This compound also displayed an inhibition in data set [2] of 15%. Also, the GI50 in the data set on IGROV-1 was 5.01 µM; with Tumor Cell line, 31.6 µM. Besides, the Inhibitory activity ratio turned out to be 1.26 in data set [3] and 6.74 in data set [4].
In the case of `CCOC(=O)c1cnc2oc3ccc(OC(C)=O)cc3c2c1-c1ccccc1`, the GI50 in the data set on IGROV-1 is > 100 µM.
The compound `CCOC(=O)c1cnc2oc3ccc(O)cc3c2c1-c1ccccc1` returned a concentration for half-maximal inhibition (IC50) in data set [5] of 28.8 µM. Moreover, in data set [2], the inhibition worked out at 6%. In addition, the results for the concentration for 50% growth inhibition (GI50) with IGROV-1 and with Tumor Cell line were 2.51 µM and 31.6 µM, respectively. The Inhibitory activity ratio in data set [3] was found to be 9.5; in data set [4], 9.14.
